Assay results published in ChEMBL document CHEMBL4130495, “Design, synthesis and biological evaluations of N-Hydroxy thienopyrimidine-2,4-diones as inhibitors of HIV reverse transcriptase-associated RNase H” (Eur J Med Chem, 2017).

How the values were obtained:
[1] = biological target: Human immunodeficiency virus type 1 reverse transcriptase (Human immunodeficiency virus 1, UniProt Q72547); test: Inhibition of RNH activity of recombinant HIV1 reverse transcriptase RNase H assessed as reduction in internal cleavage of RNA strand using RNA/DNA duplex substrate HTS-1
Gag-Pol polyprotein = Gag-Pol polyprotein (Human immunodeficiency virus type 1 group M subtype B (isolate HXB2)(HIV-1), UniProt P04585); test: Inhibition of polymerase activity of recombinant HIV1 reverse polymerase assessed as reduction in extension of an 18 nucleotide DNA primer using template/primer and dNTPs incubated for 30 mins; parameters: species or system Human immunodeficiency virus 1
Outline: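 Recombinant HIV-1 RT (20 nM) was used with 40 nM template/primer (18-nt DNA primer annealed to a 100-nt DNA template) and 10 µM dNTPs in 50 mM Tris pH 7.8, 50 mM NaCl, with 1% DMSO and increasing compound concentrations. Reactions were started with 6 mM MgCl₂, run 30 min at 37 °C, and stopped with 100 mM EDTA. IC50 is reported as mean ± SD of ≥2 independent experiments.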

[2] = biological target: Human immunodeficiency virus type 1 integrase (Human immunodeficiency virus 1, UniProt Q7ZJM1); test: Inhibition of HIV1 integrase pre-incubated for 10 mins before DNA substrate addition and measured after 30 mins
[3] = system: Human immunodeficiency virus 1; test: Antiviral activity against HIV1 infected in human P4R5 cells assessed as reduction in viral infection preincubated with cells for 24 hrs followed by viral infection measured after 48 hrs by fluorescence based beta-galactosidase reporter gene based MAGI assay; format: functional, organism-based
P4R5 = test: Cytotoxicity in human P4R5 cells assessed as reduction in cell viability by MTS assay

Human immunodeficiency virus type 1 integrase, sequence (Q7ZJM1 whole entry): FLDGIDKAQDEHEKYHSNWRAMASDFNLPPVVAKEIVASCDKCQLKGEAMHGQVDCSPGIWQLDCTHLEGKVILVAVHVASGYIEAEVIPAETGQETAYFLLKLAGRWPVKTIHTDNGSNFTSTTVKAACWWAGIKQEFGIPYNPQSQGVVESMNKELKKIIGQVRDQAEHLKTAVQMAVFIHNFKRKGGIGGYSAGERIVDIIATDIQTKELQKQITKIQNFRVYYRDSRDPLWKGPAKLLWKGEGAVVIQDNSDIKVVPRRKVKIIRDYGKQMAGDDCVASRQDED

SMILES	IC50 [1]	IC50 (Gag-Pol polyprotein)	IC50 [2]	EC50 [3]	CC50 (P4R5; P4R5)	CC50 (P4R5; P4R5 cells)
Cc1csc2[nH]c(=O)n(O)c(=O)c12	0.1 µM	> 10 µM	12 µM	> 20 µM	81 µM	–
O=c1[nH]c2cc(-c3ccc(Cl)cc3)sc2c(=O)n1O	0.07 µM	> 10 µM	23 µM	> 20 µM	–	> 100 µM
O=c1[nH]c2cc(-c3ccc(F)cc3)sc2c(=O)n1O	0.2 µM	> 10 µM	17 µM	> 20 µM	–	> 100 µM
O=C1Cc2cc(-c3ccccc3)ccc2C(=O)N1O	1.3 µM	> 10 µM	2 µM	16 µM	19 µM	–
Cc1sc2[nH]c(=O)n(O)c(=O)c2c1C	0.1 µM	> 10 µM	8.4 µM	8.9 µM	62 µM	–
O=c1[nH]c2sc(-c3ccccc3)cc2c(=O)n1O	0.084 µM	> 10 µM	2.2 µM	> 20 µM	–	> 100 µM
O=c1[nH]c2cc(-c3ccccc3)sc2c(=O)n1O	0.1 µM	> 10 µM	4.5 µM	11 µM	28 µM	–
O=c1[nH]c2cc(-c3ccccc3)ccc2c(=O)n1O	0.2 µM	> 10 µM	11 µM	3.8 µM	6 µM	–
O=c1[nH]c2scc(-c3ccc(Cl)cc3)c2c(=O)n1O	0.04 µM	> 10 µM	2.1 µM	7.4 µM	–	> 100 µM
O=c1[nH]c2cc(-c3ccc(Cl)cc3)ccc2c(=O)n1O	0.2 µM	> 10 µM	–	4.5 µM	9.9 µM	–
O=c1[nH]c2scc(-c3ccccc3)c2c(=O)n1O	0.1 µM	> 10 µM	1.3 µM	14 µM	–	> 100 µM
O=c1[nH]c2sc(Cc3ccccc3)cc2c(=O)n1O	0.043 µM	> 10 µM	5 µM	> 20 µM	–	> 100 µM
O=c1[nH]c2sccc2c(=O)n1O	0.2 µM	> 10 µM	35 µM	18 µM	54 µM	–
Cc1c(C(=O)O)sc2[nH]c(=O)n(O)c(=O)c12	0.1 µM	> 10 µM	7.9 µM	> 20 µM	–	> 100 µM
O=c1[nH]c2c(c(=O)n1O)CN(Cc1ccccc1)CC2	–	> 10 µM	> 100 µM	–	–	–
